Test results reported in PubChem BioAssay AID504767 (Southern Research Specialized Biocontainment Screening …, 2011).

experiment: K1 capsule specificity via T7 phage lysis, dose response, selectivity assay for bacterial capsule biogenesis inhibitors, EV36 strain, set 4 (AID 504767); conditions: E. coli EV36 T7 phage lysis; series mostly up to 100 µM; bacterial growth OD600 3 h p.i., % of EV36+DMSO+T7 control (lower = more lysis): at the top concentration;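 active = target-selective compounds that prevent over 30% of T7 phage killing of the bacteria in the dose series; inactive = the rest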
In short: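 System – Escherichia coli EV36, a K1:K-12 hybrid strain · Repeats – quadruplicate · Technique – OD600 absorbance · Probe or stimulus – T7 bacteriophage · Timing – 1.5 h compound at 37 °C, read 3 h post-infection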

Bacterial growth OD600 3 h p.i., % of EV36+DMSO+T7 control (lower = more lysis), inactive:
O=C(Nc1nc2c(F)cc(F)cc2s1)c1cccnc1 100%
O=C(Nc1nc2c(Cl)cc(Cl)cc2s1)c1ccccn1 101%
O=C(Nc1nc2ccccc2s1)c1ccncc1 118%
O=C(Nc1nc2ccccc2s1)c1cccnc1 93%
Cc1cc(C)c2nc(NC(=O)c3ccccn3)sc2c1 37%
O=C(Nc1nc2c(F)cc(F)cc2s1)c1ccccc1 103%
O=C(Nc1nc2c(F)cc(F)cc2s1)c1ccncc1 93%
O=C(Nc1nc2c(F)cccc2s1)c1ccccn1 100%
O=C(Nc1nc2ccc(F)cc2s1)c1ccccn1 105%
